Data reported in ChEMBL document CHEMBL1152250, “Novel and orally active 5-(1,3,4-oxadiazol-2-yl)pyrimidine derivatives as selective FLT3 inhibitors” (Bioorg Med Chem Lett, 2008).
One block for each compound: values may come before it.

Legend:
MOLM-13 [1] = assay: Antiproliferative activity against human MOLM13 cells after 72 hrs by WST-1 assay; type: functional; conditions: MOLM-13, 72 h
Summary of the method: (§1)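 Cells kept in RPMI1640 with 10% heat-inactivated FBS, 1% penicillin and 1% streptomycin, seeded in 96-well plates and exposed to test compounds for 72 h. Viability read with WST-1 reagent. GI50 is the mean ± SEM of three experiments.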

Liver microsomes = assay: Metabolic stability in human liver microsomes assessed as intrinsic clearance; type: ADME, Microsome
Summary of the method: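 Pooled human liver microsomes (0.2 mg protein/mL) with test compound at 0.1 or 1 μmol/L, 5 mmol/L NADPH, 100 mmol/L phosphate buffer pH 7.4, 6 mmol/L MgCl2 and 0.1 mmol/L EDTA. Cosolvent was DMSO (0.01 or 0.001 vol%) or methanol (1 vol%). Incubated at 37 °C for a fixed time, n = 1 or 2. Stopped with CH3CN containing internal standard and analysed by LC-MS or LC-MS/MS. Intrinsic clearance calculated from percent remaining.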

[2] = target: T1, Receptor-type tyrosine-protein kinase FLT3 (Homo sapiens, UniProt P36888); assay: Inhibition of GST-tagged FLT3 by ELISA
T1 sequence (P36888 whole entry): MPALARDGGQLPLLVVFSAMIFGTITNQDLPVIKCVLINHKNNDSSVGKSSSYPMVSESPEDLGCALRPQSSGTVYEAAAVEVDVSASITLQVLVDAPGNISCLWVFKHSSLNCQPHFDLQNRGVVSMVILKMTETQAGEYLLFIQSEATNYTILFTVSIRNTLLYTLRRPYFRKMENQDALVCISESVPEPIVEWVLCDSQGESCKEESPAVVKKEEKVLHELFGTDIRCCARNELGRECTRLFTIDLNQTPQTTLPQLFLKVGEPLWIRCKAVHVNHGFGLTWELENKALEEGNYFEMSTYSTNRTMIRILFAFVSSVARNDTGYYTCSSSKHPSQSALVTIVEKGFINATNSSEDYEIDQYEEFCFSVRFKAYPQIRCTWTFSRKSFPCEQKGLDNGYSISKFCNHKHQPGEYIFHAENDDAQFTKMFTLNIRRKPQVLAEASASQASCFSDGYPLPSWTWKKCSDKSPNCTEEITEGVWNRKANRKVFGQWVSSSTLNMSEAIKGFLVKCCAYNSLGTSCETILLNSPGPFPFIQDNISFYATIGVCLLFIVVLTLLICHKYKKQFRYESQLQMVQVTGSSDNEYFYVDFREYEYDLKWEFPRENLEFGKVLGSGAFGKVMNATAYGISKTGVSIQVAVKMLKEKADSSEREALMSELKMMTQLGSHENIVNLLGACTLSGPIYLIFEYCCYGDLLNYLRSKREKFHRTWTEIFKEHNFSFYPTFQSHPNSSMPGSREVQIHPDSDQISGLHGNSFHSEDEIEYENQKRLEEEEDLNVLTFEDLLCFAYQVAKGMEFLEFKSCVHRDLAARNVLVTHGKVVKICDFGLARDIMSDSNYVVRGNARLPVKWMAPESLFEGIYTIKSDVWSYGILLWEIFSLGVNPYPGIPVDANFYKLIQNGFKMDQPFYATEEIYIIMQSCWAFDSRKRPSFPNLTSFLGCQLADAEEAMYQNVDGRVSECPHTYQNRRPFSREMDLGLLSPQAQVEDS

MOLM-13 [3] = assay: Antitumor activity against human MOLM13 cells xenografted in SCID mouse assessed as minimal tumor volume ratio at 50 mg/kg, po bid treated for 5 days measured after 7 days relative to control; type: functional
Summary of the method: (§2)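 SCID mice bearing subcutaneous MOLM-13 xenografts, 5 per group, dosed orally b.i.d. for 5 days. […] is the mean tumour volume ratio, treated to control. Regression is the mean tumour volume relative to the initial volume on day 0. Mortality and body weight were also recorded.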

Mus musculus [4] = assay: Toxicity to human MOLM13 cells xenografted SCID mouse assessed as mortality at 50 mg/kg, po bid after 5 days; type: organism-based, MOLM-13; parameters: dose 50 mg/kg, route oral; conditions: in vivo, 120 h
Summary of the method: (§3)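 MOLM-13 cells implanted subcutaneously in SCID mice. Compound given orally twice daily for 5 days at 50, 100 or 200 mg/kg, alongside an untreated control group. Mortality was scored per dose group, together with tumor volume as treated/control ratio and relative to day-0 volume.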

[5] = Antiproliferative activity against human HMC1 cells expressing FLT3-delta599 mutant after 72 hrs by WST-1 assay; type: functional; conditions: HMC1, 72 h; summary of the method: as §1
[6] = Antiproliferative activity against human HMC1 cells expressing FLT-D835Y mutant after 72 hrs by WST-1 assay; type: functional; conditions: HMC1, 72 h; summary of the method: as §1
[7] = Antiproliferative activity against human ML1 cells after 72 hrs by WST-1 assay; type: functional; conditions: ML1, 72 h; summary of the method: as §1
MOLM-13 [8] = assay: Antitumor activity against human MOLM13 cells xenografted in SCID mouse assessed as minimal tumor volume ratio at 100 mg/kg, po bid treated for 5 days measured after 7 days relative to control; type: functional; summary of the method: as §2
MOLM-13 [9] = assay: Antitumor activity against human MOLM13 cells xenografted in SCID mouse assessed as tumor volume ratio at 200 mg/kg, po bid treated for 5 days measured after 10 days relative to control; type: functional; summary of the method: as §2
MOLM-13 [10] = assay: Antitumor activity against human MOLM13 cells xenografted in SCID mouse assessed as minimal regressive tumor volume ratio at 100 mg/kg, po bid treated for 5 days measured after 4 days relative to control; type: functional; summary of the method: as §2
MOLM-13 [11] = assay: Antitumor activity against human MOLM13 cells xenografted in SCID mouse assessed as minimal regressive tumor volume ratio at 200 mg/kg, po bid treated for 5 days measured after 10 days relative to control; type: functional; summary of the method: as §2
Mus musculus [12] = assay: Toxicity to human MOLM13 cells xenografted SCID mouse assessed as mortality at 100 mg/kg, po bid after 5 days; type: organism-based, MOLM-13; parameters: dose 100 mg/kg, route oral; conditions: in vivo, 120 h; summary of the method: as §3
Mus musculus [13] = assay: Toxicity to human MOLM13 cells xenografted SCID mouse assessed as mortality at 200 mg/kg, po bid after 5 days; type: organism-based, MOLM-13; parameters: dose 200 mg/kg, route oral; conditions: in vivo, 120 h; summary of the method: as §3
MOLM-13 [14] = assay: Antitumor activity against human MOLM13 cells xenografted in po dosed SCID mouse assessed as tumor volume ratio administered bid for 5 days; type: functional, organism-based; summary of the method: as §2
MOLM-13 [15] = assay: Antitumor activity against human MOLM13 cells xenografted in po dosed SCID mouse assessed as regression tumor volume ratio administered bid for 5 days; type: functional, organism-based; summary of the method: as §2
Mus musculus [16] = assay: Toxicity to human MOLM13 cells xenografted SCID mouse assessed as body weight loss at 200 mg/kg, po bid after 5 days; type: organism-based, MOLM-13; parameters: dose 200 mg/kg, route oral; conditions: in vivo, 120 h; summary of the method: as §2
MOLM-13 [17] = assay: Antitumor activity against human MOLM13 cells xenografted in SCID mouse assessed as minimal regressive tumor volume ratio at 50 mg/kg, po bid treated for 5 days measured after 7 days relative to control; type: functional; summary of the method: as §2
MOLM-13 [18] = assay: Antitumor activity against human MOLM13 cells xenografted in SCID mouse assessed as minimal regressive tumor volume ratio at 100 mg/kg, po bid treated for 5 days measured after 7 days relative to control; type: functional; summary of the method: as §2
[19] = Metabolic stability in human liver microsomes

GI50 (MOLM-13 [1]): 999 nM
Structure (SMILES): COc1cc(CCNc2ncc(-c3nnc(C4CC4)o3)c(Nc3ccccc3)n2)ccn1

GI50 (MOLM-13 [1]): 74 nM
clearance (Liver microsomes): 38.3 mL/min/kg
Structure (SMILES): c1ccc(Nc2nc(NCCc3ccncc3)ncc2-c2nnc(CN3CCNCC3)o2)cc1

IC50 [2]: 34 nM
GI50 (MOLM-13 [1]): 10 nM
clearance (Liver microsomes): 267 mL/min/kg
Structure (SMILES): Oc1cccc(Nc2nc(NCCc3ccncc3)ncc2-c2nnc(C3CC3)o2)c1

Structure (SMILES): CCCNc1nc(NCCc2ccncc2)ncc1-c1nnc(CN(C)C)o1
GI50 (MOLM-13 [1]): 73 nM
clearance (Liver microsomes): 183 mL/min/kg
T/C (MOLM-13 [3]): 0.45
Activity (Mus musculus [4]): Non-toxic

Structure (SMILES): CCCNc1nc(NCCc2ccncc2)ncc1-c1nnc(CN2CCNCC2)o1
GI50 (MOLM-13 [1]): 29 nM
clearance (Liver microsomes): 18.3 mL/min/kg
GI50 [5]: 74 nM
GI50 [6]: 65 nM
GI50 [7]: 9110 nM
T/C (MOLM-13 [8]): 0.1
T/C (MOLM-13 [9]): 0.006
Ratio (MOLM-13 [10]): 0.571
Ratio (MOLM-13 [11]): 0.098
Activity (Mus musculus [4]): Non-toxic
Activity (Mus musculus [12]): Non-toxic
Activity (Mus musculus [13]): Non-toxic
Activity (MOLM-13 [14]): Dose-dependent effect
Activity (MOLM-13 [15]): Dose-dependent effect
Activity (Mus musculus [16]): Non-toxic

GI50 (MOLM-13 [1]): 287 nM
clearance (Liver microsomes): 68.3 mL/min/kg
Structure (SMILES): Nc1ccc(CCNc2ncc(-c3nnc(C4CC4)o3)c(Nc3ccccc3)n2)cc1

IC50 [2]: 134 nM
GI50 (MOLM-13 [1]): 40 nM
clearance (Liver microsomes): 217 mL/min/kg
Structure (SMILES): Cc1ccccc1Nc1nc(NCCc2ccncc2)ncc1-c1nnc(C2CC2)o1

GI50 (MOLM-13 [1]): 137 nM
clearance (Liver microsomes): 367 mL/min/kg
Structure (SMILES): Cc1cc(CCNc2ncc(-c3nnc(C4CC4)o3)c(Nc3ccccc3)n2)ccn1

GI50 (MOLM-13 [1]): 44 nM
clearance (Liver microsomes): 85 mL/min/kg
Structure (SMILES): Oc1ccc(CCNc2ncc(-c3nnc(C4CC4)o3)c(Nc3ccccc3)n2)cc1

GI50 (MOLM-13 [1]): 52 nM
clearance (Liver microsomes): 86.7 mL/min/kg
Structure (SMILES): CN1CCN(Cc2nnc(-c3cnc(NCCc4ccncc4)nc3NCC3CC3)o2)CC1

IC50 [2]: 80 nM
GI50 (MOLM-13 [1]): 263 nM
clearance (Liver microsomes): 23.3 mL/min/kg
Structure (SMILES): CCOc1nc(NCCc2ccncc2)ncc1-c1nnc(C2CC2)o1

GI50 (MOLM-13 [1]): 56 nM
clearance (Liver microsomes): 35 mL/min/kg
Structure (SMILES): CCCNc1nc(NCCc2ccncc2)ncc1-c1nnc(CO)o1
GI50 [5]: 76 nM
GI50 [6]: 116 nM
GI50 [7]: 5960 nM

GI50 (MOLM-13 [1]): 308 nM
clearance (Liver microsomes): 11.7 mL/min/kg
Structure (SMILES): CCCOc1nc(NCCc2ccncc2)ncc1-c1nnc(CN2CCN(C)CC2)o1

Structure (SMILES): CCNc1nc(NCCc2ccncc2)ncc1-c1nnc(CN2C[C@@H](C)N[C@@H](C)C2)o1
GI50 (MOLM-13 [1]): 94 nM
clearance (Liver microsomes): 13.3 mL/min/kg
GI50 [5]: 74 nM
GI50 [6]: 48 nM
GI50 [7]: > 10000 nM
T/C (MOLM-13 [3]): 0.2
T/C (MOLM-13 [8]): 0.014
Ratio (MOLM-13 [17]): 1.39
Ratio (MOLM-13 [18]): 0.12
Activity (Mus musculus [4]): Non-toxic
Activity (Mus musculus [12]): Non-toxic
Activity (MOLM-13 [14]): Dose-dependent effect
Activity (MOLM-13 [15]): Dose-dependent effect
Activity (Mus musculus [16]): Non-toxic

Structure (SMILES): CCCNc1nc(NCCc2ccncc2)ncc1-c1nnc(C2CC2)o1
IC50 [2]: 4.9 nM
GI50 (MOLM-13 [1]): 36 nM
clearance (Liver microsomes): 217 mL/min/kg
GI50 [5]: 36 nM
GI50 [6]: 52 nM
GI50 [7]: 4320 nM
T/C (MOLM-13 [3]): 0.47
T/C (MOLM-13 [8]): 0.34
Activity (Mus musculus [4]): Non-toxic
Activity (Mus musculus [16]): Non-toxic
Activity [19]: Unstable

GI50 (MOLM-13 [1]): 74 nM
clearance (Liver microsomes): 50 mL/min/kg
Structure (SMILES): CCCNc1nc(NCCc2ccncc2)ncc1-c1nnc(CN2CCC(N)CC2)o1

GI50 (MOLM-13 [1]): 50 nM
clearance (Liver microsomes): 105 mL/min/kg
Structure (SMILES): c1cc(CCNc2ncc(-c3nnc(CN4CCNCC4)o3)c(NC3CCC3)n2)ccn1

GI50 (MOLM-13 [1]): 99 nM
clearance (Liver microsomes): 1.67 mL/min/kg
Structure (SMILES): FCCCNc1nc(NCCc2ccncc2)ncc1-c1nnc(CN2CCNCC2)o1

IC50 [2]: 106 nM
GI50 (MOLM-13 [1]): 23 nM
clearance (Liver microsomes): 183 mL/min/kg
Structure (SMILES): Cc1ccc(Nc2nc(NCCc3ccncc3)ncc2-c2nnc(C3CC3)o2)cc1
